According to ChEMBL document CHEMBL4680083, “Identification of Tricyclic Agonists of Sphingosine-1-phosphate Receptor 1 (S1P) Employing Ligand-Based Drug Design” (J Med Chem, 2016):

What was measured:
Cytochrome P450 2C19 = Cytochrome P450 2C19 (Homo sapiens, UniProt P33261); test: Inhibition of CYP2C19 (unknown origin); assay type: ADME
Rattus norvegicus = test: Reduction in circulating lymphocytes count in Lewis rat blood at 1 mg/kg, po measured at 4 hrs by hematology analyzer based analysis; assay type: functional; set-up: scale not given: the % may be the effect or the level left
In short: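 Lewis rats were given an oral dose as a solution or suspension in PEG300, with controls receiving vehicle only. Blood was taken by retro-orbital bleeding under isoflurane at 4 and 24 h. Lymphocytes were counted on a hematology analyzer. Reduction is relative to the vehicle group, averaged over the animals in each group (n = 3−4).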

[1] = Cmax in mouse at 5 mg/kg, po or 2 mg/kg, iv; assay type: ADME, organism-based; set-up: dose 5 mg/kg; settings: in vivo
[2] = biological target: Sphingosine 1-phosphate receptor 1 (Homo sapiens, UniProt P21453); test: Agonist activity at human S1P1 expressed in CHO cell membranes assessed as stimulation of [35S]-GTPgamma-S binding measured after 45 mins by liquid scintillation counting method; set-up: species or system Cell membrane
In short: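 S1P1/CHO cell membranes at 3 μg protein/well with 3-fold compound dilutions. [35S]GTPγS 0.2 nM final, 45 min at room temperature. Filter-plate capture, water washes, scintillation counting. EC50 taken at 50% of each compound's own Ymax.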

[3] = Tmax in cynomolgus monkey at 0.5 mg/kg, po or 0.5 mg/kg, iv; assay type: ADME, organism-based, Macaca fascicularis; settings: in vivo
[4] = Clearance in rat at 1 mg/kg, po or 1 mg/kg, iv; assay type: ADME, organism-based; settings: in vivo
Cytochrome P450 2D6 = Cytochrome P450 2D6 (Homo sapiens, UniProt P10635); test: Inhibition of CYP2D6 (unknown origin); assay type: ADME
Homo sapiens = organism: Homo sapiens; test: Inhibition of sodium channel (unknown origin) assessed as reduction in 1 and 4 Hz-induced channel current at 10 uM by patch clamp technique relative to control

Chain of Cytochrome P450 2D6 (P10635 whole entry): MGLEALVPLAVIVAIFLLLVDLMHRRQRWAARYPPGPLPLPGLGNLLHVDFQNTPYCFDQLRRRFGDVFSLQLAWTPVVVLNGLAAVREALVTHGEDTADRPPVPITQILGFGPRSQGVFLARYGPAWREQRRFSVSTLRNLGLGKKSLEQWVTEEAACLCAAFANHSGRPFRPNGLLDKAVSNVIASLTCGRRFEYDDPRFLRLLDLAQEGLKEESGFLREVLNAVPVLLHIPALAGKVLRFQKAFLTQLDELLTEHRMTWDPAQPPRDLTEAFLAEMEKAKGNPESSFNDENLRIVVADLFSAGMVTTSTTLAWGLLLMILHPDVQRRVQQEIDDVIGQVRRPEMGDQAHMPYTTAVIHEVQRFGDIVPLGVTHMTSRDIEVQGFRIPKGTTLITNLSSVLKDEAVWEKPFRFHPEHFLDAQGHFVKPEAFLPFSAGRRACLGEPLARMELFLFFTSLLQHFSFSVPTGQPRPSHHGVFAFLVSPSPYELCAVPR
Chain of Sphingosine 1-phosphate receptor 1 (P21453 whole entry): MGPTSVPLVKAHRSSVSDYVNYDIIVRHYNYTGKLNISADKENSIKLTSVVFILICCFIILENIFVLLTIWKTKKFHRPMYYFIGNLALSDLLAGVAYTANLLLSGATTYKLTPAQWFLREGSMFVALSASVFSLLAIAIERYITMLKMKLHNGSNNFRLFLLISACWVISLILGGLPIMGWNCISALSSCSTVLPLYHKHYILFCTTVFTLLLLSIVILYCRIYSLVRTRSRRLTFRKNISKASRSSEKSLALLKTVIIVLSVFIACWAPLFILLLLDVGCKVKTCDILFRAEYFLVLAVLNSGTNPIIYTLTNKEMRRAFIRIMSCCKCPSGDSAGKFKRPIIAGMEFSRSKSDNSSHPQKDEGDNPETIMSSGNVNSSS
Chain of Cytochrome P450 2C19 (P33261 whole entry): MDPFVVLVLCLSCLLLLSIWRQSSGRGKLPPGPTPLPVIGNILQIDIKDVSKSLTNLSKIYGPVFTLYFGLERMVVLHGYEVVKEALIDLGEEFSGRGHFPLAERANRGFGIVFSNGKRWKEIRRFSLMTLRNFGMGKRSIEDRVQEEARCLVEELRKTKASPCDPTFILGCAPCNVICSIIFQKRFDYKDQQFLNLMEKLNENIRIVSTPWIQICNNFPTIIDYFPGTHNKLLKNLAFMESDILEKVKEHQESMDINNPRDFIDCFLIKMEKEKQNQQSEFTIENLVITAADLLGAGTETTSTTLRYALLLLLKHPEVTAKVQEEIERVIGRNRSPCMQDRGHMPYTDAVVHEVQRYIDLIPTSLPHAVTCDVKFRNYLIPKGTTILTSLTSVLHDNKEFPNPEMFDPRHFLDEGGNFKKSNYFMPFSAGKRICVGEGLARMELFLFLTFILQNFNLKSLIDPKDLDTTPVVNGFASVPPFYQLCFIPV

## O=C(O)C1CN(Cc2ccc3c(c2)CCc2c-3noc2-c2onc(-c3ccccc3)c2C(F)(F)F)C1
Cytochrome P450 2C19
  IC50: > 40 µM
Rattus norvegicus
  Activity: 83%
[1]
  Cmax: 3.6 µM
[2]
  EC50: 0.00059 µM
[3]
  Tmax: 4 h
[4]
  clearance: 8.5 mL/min/kg
Cytochrome P450 2D6
  IC50: > 40 µM
Homo sapiens
  inhibition: 12%
